# In PubChem BioAssay AID651929 (Vanderbilt Specialized Chemistry Center, 2012):
# Activity calls are given as the source filed them. No rule for the calls is given here.
# Molecular target: Muscarinic acetylcholine receptor M2 (Rattus norvegicus) (UniProt P10980)
# Assay: M2 receptor potentiation by M5-directed compounds, selectivity assay for M5 PAM discovery project, CHO cells, rat M2, calcium flux (AID 651929)
# Settings: CHO-K1 rM2/Gqi5, ACh EC20 calcium flux (Fluo-4); series mostly up to 30 µM
# Summary of the method: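 Material: M2/Gqi5 CHO-K1 cells; Measured by: calcium signal; Timing: 1.5 min compound pretreatment, 50 s acetylcholine stimulation, 25 °C; Read-out: % of maximal acetylcholine response.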
# Chain of Muscarinic acetylcholine receptor M2 (Rattus norvegicus) (P10980 whole entry, looked up): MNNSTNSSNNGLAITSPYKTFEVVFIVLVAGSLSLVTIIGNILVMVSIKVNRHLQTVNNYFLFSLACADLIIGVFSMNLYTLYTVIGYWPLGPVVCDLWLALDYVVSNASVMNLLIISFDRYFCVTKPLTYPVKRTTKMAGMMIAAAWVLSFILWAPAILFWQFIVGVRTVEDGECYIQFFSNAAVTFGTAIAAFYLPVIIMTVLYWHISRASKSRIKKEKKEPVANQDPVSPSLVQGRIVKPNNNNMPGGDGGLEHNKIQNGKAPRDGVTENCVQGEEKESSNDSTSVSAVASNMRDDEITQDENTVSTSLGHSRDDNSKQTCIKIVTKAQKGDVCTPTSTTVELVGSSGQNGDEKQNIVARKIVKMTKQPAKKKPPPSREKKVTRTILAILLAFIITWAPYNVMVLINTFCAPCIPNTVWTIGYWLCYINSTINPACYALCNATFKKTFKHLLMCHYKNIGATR
compound,measurement,value
O=C1C(=O)N(CCOc2ccccc2)c2ccc(OC(F)(F)F)cc21,outcome,inactive
